SIAE primary: human SIAE inhibition, primary screen | Q9HAT2 | SIAE FP-Rh probe binding, fluorescence polarization | inhibition, % at 9.66 µM | 370,000 tested, 0.69% active | AID 1053197;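 active = inhibition above a cutoff: mean of compounds within the control limits plus 3 SD of those, cut at about 17% in these data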
ARNT-TACC3 inh: ARNT/TACC3 interaction disruption | Q9Y6A5 | inhibition, % at 9.99 µM | 390,000 tested, 0.66% active | AlphaScreen His-ARNT PAS-B/GST-TACC3 binding, luminescence; TACC3 fragment carries E629A point mutation;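 active = mean inhibition of replicates at least 50% and at least half of replicates each reaching 50%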
TCR CD3 inh: human TCR-CD3 binding inhibition; AID 651800; inhibition, % at 9.4 µM; 360,000 tested, 0.37% active; TAMRA-labeled TCR probe fluorescence, biochemical; in the data active = inhibition above about 19%;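 also: recombinant mutant TCR 2C K166C tagged with TAMRA read by polarization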
HTRA1 inhibitor: inhibitors of human serine peptidase HTRA1. 340,000 tested, 0.5% active. Q92743. inhibition, % at 5.96 µM. recombinant HTRA1, FP-rhodamine activity-based probe, fluorescence polarization; in the data active = inhibition above about 36%
ABHD4 inh: inhibits mouse alpha/beta hydrolase domain 4. Q8VD66. purified mABHD4, FP-Rh probe fluorescence polarization. inhibition, % at 8.92 µM. 370,000 tested, 0.54% active;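 active = inhibition exceeding the mean over every tested compound plus 3 SD, cut at about 30% in these data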
Target sequence (Q8VD66 whole entry, looked up, the tested form may be a part): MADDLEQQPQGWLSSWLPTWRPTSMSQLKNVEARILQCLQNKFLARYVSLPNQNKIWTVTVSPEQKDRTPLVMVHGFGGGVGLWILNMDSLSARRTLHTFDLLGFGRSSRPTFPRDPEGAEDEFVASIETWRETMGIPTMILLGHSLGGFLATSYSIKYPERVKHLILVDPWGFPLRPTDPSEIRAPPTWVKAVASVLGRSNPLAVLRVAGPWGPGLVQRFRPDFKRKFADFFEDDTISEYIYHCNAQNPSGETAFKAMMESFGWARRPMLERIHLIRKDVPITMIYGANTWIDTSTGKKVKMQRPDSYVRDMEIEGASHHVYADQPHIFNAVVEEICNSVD
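Assay system: mABHD4 protein; medium: HEPES pH 7.0, NaCl, Pluronic buffer; dosing: 8.92 µM, single dose; schedule: 45 min + 60 min at 25 °C; signal: FP readout, ex 525 nm / em 598 nm; read-out: normalized percent inhibition of probe labeling; repeats: single replicate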
Numbers stand for hits; n = inactive; x = not tested or not shown; + = active, no number; ! = not confirmed by another sample. Rows were chosen to be rich in hits. Some 1.8% of all compounds tested hit in one or more screens of this group.

SMILES	SIAE primary	ARNT-TACC3 inh	TCR CD3 inh	HTRA1 inhibitor	ABHD4 inh
CO[C@H]1CN(C)C(=O)c2ccc(NC(=O)Nc3cccc(F)c3)cc2OC[C@@H](C)NC[C@H]1C	x	n	x	x	x
COc1ccc(Cc2nnc(N/N=C/c3ccc(O)cc3)[nH]c2=O)cc1OC	n	92	n	n	n
CN(C)C(N)=NCCC[C@H](N)C(=O)O	n	+	n	n	n
CC1=C/C(=C(/c2cc(C)c(O)c(Br)c2)c2ccccc2S(=O)(=O)O)C=C(Br)C1=O	n	49	n	n	n
CC(=O)Oc1cc2c(C(C)=O)coc2c2ccccc12	n	n	n	n	n
COC(=O)C[C@H]1CC[C@H]2[C@H](COc3ccc(NC(=O)Nc4cccc(F)c4)cc3C(=O)N2C)O1	x	n	x	x	x
Cc1noc(C)c1S(=O)(=O)Nc1ccc2c(c1)CC(=O)N([C@@H](C)CO)C[C@@H](C)[C@H](CN(C)S(=O)(=O)c1ccc(F)cc1)O2	x	n	x	x	x
CCCc1ccc(-c2cc(NC(=O)Cc3c(C)[nH]c4ccccc34)ccc2N(C)c2cccnc2)cc1	n	x	n	x	37
CNC[C@@H]1Oc2ccc(NC(=O)C3CCCCC3)cc2CC(=O)N([C@@H](C)CO)C[C@@H]1C	x	n	x	x	x
On1onc2c3cc(-c4ccccc4)nc3ccc21	17.6	n	n	n	n
C[C@@H]1CCCCO[C@H](CN(C)Cc2ccc(C(F)(F)F)cc2)[C@@H](C)CN([C@@H](C)CO)C(=O)c2cc(NC(=O)Cc3ccccc3)ccc2O1	x	n	x	x	x
COc1ccc(NC(=O)Nc2ccc3c(c2)[C@H]2C[C@H](CC(=O)N4CCc5ccccc5C4)O[C@@H](CO)[C@H]2O3)cc1	x	n	x	x	x
O=C(Nc1nnc(C2=COCCO2)o1)c1ccc(F)cc1	n	49.7	n	n	n
COc1cccc(-c2ccc3c(c2)[C@@H]2[C@@H](CCN2S(=O)(=O)c2cn(C)cn2)[C@@H](CO)N3)c1	x	+	x	x	x
COc1ccc(C2N(c3ccc(Cl)cc3)C(=O)C3CCCN32)cc1 (stereo unspecified)	n	30	n	n	n
COc1cccc(-c2coc3c(C)c4oc(=O)c(CCC(=O)O)c(C)c4cc23)c1	n	62	n	n	n
CC(=O)Nc1ccc(C=NNc2ccc([N+](=O)[O-])cc2S(=O)(=O)Nc2ccccc2C(=O)O)cc1	n	n	n	n	n
Cc1ccc(NC(=O)CCCN2C(=O)/C(=C/C=C/c3ccccc3)SC2=S)cc1	n	n	n	n	n
CCC(=O)N(C1=C(NC)C(=O)c2ccccc2C1=O)C(C)C	n	n	n	n	n
CCN(CC)c1ccc(/C=N/Nc2nc(C)cc(=O)[nH]2)c(O)c1	n	64	n	n	n
O=C(c1ccc(OCCN2CCCCC2)cc1)c1c(-c2ccc(O)cc2)sc2cc(O)ccc12	27!	n	n	n	n
O=C1CCCC2=C1C(c1ccco1)Nc1ccc(C(=O)c3ccccc3)cc1N2 (stereo unspecified)	n	x	n	n	n
COC/C=C/C1=CC2=CC(=O)C(C)(OC(=O)c3cnc4ccccc4n3)C(=O)C2=CN1CCCOC(C)C (stereo unspecified)	n	10.8	n	n	n
Cc1cc(O)c(C=O)c2c1C(=O)Oc1c(CO)c(O)c3c(c1O2)C(O)OC3=O (stereo unspecified)	x	n	x	41.1	x
CCOC(=O)C(C)Sc1nc(-c2ccccn2)ncc1OC (stereo unspecified)	n	60	n	n	n
SMILES	SIAE primary	ARNT-TACC3 inh	TCR CD3 inh	HTRA1 inhibitor	ABHD4 inh
CNCCCNC(=O)c1ccc(/C=N/O)nc1	n	61.0	n	n	n
Cc1c(CCC(=O)N[C@@H](C)C(=O)O)c(=O)oc2cc3occ(-c4ccccc4)c3cc12	n	49	n	n	n
Cc1ccc(S(=O)(=O)Nc2cccnc2Oc2ccc(Cl)cc2)cc1	n	n	n	n	n
COc1ccc(N2C(=O)CC(NNc3ncc(Cl)cc3Cl)C2=O)cc1 (stereo unspecified)	n	68	n	n	n
CC1(C)SC2C(C(=O)O)N=C(Cc3ccccc3)N2C1C(=O)O (stereo unspecified)	n	71	n	n	n
CCC(=O)N1[C@@H]2Cn3c(ccc(-c4cncnc4)c3=O)[C@H]1[C@@H](C(=O)N1CCc3ccccc3C1)[C@@H]2CO	x	n	x	x	x
C/C(CC(=O)Nc1ccc(Cl)c(C(F)(F)F)c1)=N\NC(=O)c1cc2ccccc2cc1O	40	n	n	n	n
O=C(C[C@H]1CC[C@H]2[C@@H](COC[C@@H](O)CN2Cc2cc(F)ccc2F)O1)N1CCc2ccccc2C1	x	n	x	x	x
O=C(C[C@@H]1CC[C@H]2[C@@H](COC[C@@H](O)CN2C(=O)c2ccccc2F)O1)N1CCOCC1	x	n	x	x	x
Cc1[nH]n(-c2ccccc2)c(=O)c1/C=N/Nc1nncc(-c2ccccc2)n1	n	66.3	n	n	n
O=C(O)c1ccccc1-c1ccccc1C(=O)Nc1ccc2oc(=O)c3ccccc3c2c1	n	x	n	n	n
CC(C)NC(=O)N(C)C[C@H]1OCCCC[C@@H](C)Oc2ccc(NS(=O)(=O)c3ccc(Cl)cc3)cc2C(=O)N([C@H](C)CO)C[C@H]1C	x	n	x	x	x
CN1CCN(C(=O)C[C@H]2CC[C@@H](NC(=O)Cc3ccccn3)[C@@H](CO)O2)CC1	x	n	x	x	x
Cc1noc(C)c1NC(=O)N(C)C[C@H]1Oc2c(NC(=O)c3ccc(-c4nccs4)cc3)cccc2C(=O)N([C@@H](C)CO)C[C@@H]1C	x	n	x	x	x
C[C@H](CO)N1C[C@H](C)[C@@H](CN(C)CC2CCCCC2)Oc2ccc(NC(=O)Nc3cccc4ccccc34)cc2CC1=O	x	47	x	x	x
O=c1oc2ccccc2c(O)c1Sc1c(O)c2ccccc2oc1=O	x	76	x	n	x
Cc1ccc(Nc2nc3ccccc3s2)c(C)c1	n	n	n	n	n
O=C(C[C@H]1C[C@H]2c3cc(NC(=O)C4CCC4)ccc3O[C@H]2[C@@H](CO)O1)NCc1cc(F)ccc1F	x	n	x	x	x
COc1cccc(Nc2nc(NCCO)nc(N3CCCC3)n2)c1	n	+	n	n	n
CC1(C)SC(=S)N(/N=C/c2ccccc2O)C1N(O)C(=O)Nc1ccccc1 (stereo unspecified)	n	48.5	n	n	n
COc1ccc(NC(=S)NNC(=O)c2nnn(-c3ccccc3)c2C)cc1	n	61.9	n	n	n
O=C(Cn1ncc2c1-c1ccccc1OC2)Nc1nc2ccccc2s1	n	n	19	n	n
COCC#Cc1cnc2c(c1)C(=O)N([C@@H](C)CO)C[C@H](C)[C@@H](CN(C)C(=O)c1cccc(F)c1)O2	x	n	x	x	x
O=C(CNC(=O)c1cccs1)N/N=C/c1ccc(O)cc1O	n	70	n	n	n
C/C(=N/NC(N)=S)c1cc2ccc(O)cc2oc1=O	n	39	n	n	n
O=C(/C=C/c1ccc(S(=O)(=O)N2CCOCC2)cc1)NCc1ccc(Cl)cc1	n	14	n	n	n
OCCNc1nc(Nc2ccccc2Oc2ccccc2)nc(N2CCCC2)n1	n	23	n	n	n
Cc1ccc(-c2nc(C3CCN(S(=O)(=O)c4ccc(C(F)(F)F)cc4)CC3)no2)cc1	n	n	n	n	n

Screens from PubChem.
